# Values joined by “and” are separate entries in the source; they are usually repeats but may differ in a detail not shown here. Identical values can stand only once.
# System: Fibroblast
# Assay: Multiplex assay against human fibroblast
# Assay type: toxicity, cell-based
# Method in brief: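 With compound added, live cells were imaged on a CQ1 microscope at 37°C and 5% CO2; staining with Hoechst33342, BioTracker Green Microtubule Cytoskeleton Dye, MitoTracker Red and Annexin V Alexa Fluor 680 had been done at seeding. The CellPathfinder machine-learning gating scheme split cells into Hoechst high-intensity objects or normal cells, normal cells into healthy, pyknosed or fragmented nuclei, and pyknosed cells into mitotic or apoptotic. The tubulin, mitochondrial-mass and membrane-permeability phenotypes are per cents of healthy-nucleus cells.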
# [1] = 12 h, 1 µM, compound concentration 1 uM
# [2] = 12 h, 10 µM, compound concentration 10 uM
# [3] = 24 h, 1 µM, compound concentration 1 uM
# [4] = 24 h, 10 µM, compound concentration 10 uM
# [5] = 48 h, 1 µM, compound concentration 1 uM
# [6] = 48 h, 10 µM, compound concentration 10 uM
compound,measurement,setting,value
O=C1NC(NC23CC4CC(CC(C4)C2)C3)=N/C1=C\c1ccc2ncsc2c1,Population Apoptotic (%),[1],51.97% and 44.44%
same,Population Fragmented Nuclei (%),[1],23.55% and 19.79%
same,Population Healthy Nuclei (%),[1],57.53% and 66.62%
same,Population Hoechst High Intensity Objects (%),[1],0%
same,Population Membrane Permeable-Phenotype (%),[1],1.3% and 2.27%
same,Population Mitochondria Different-Phenotype (%),[1],3.63% and 2.49%
same,Population Mitotic Cells (%),[1],48.03% and 55.56%
same,Population Normal (%),[1],100%
same,Population Pyknosed Nuclei (%),[1],18.93% and 13.6%
same,Population Tubulin-Different-Phenotype (%),[1],8.81% and 11.79%
same,Total Cell Count,[1],671 and 662
same,Population Apoptotic (%),[2],45.21% and 45.31%
same,Population Fragmented Nuclei (%),[2],36.23% and 36.1%
same,Population Healthy Nuclei (%),[2],32.66% and 30.01%
same,Population Hoechst High Intensity Objects (%),[2],28.04% and 33.79%
same,Population Membrane Permeable-Phenotype (%),[2],0.36% and 0.46%
same,Population Mitochondria Different-Phenotype (%),[2],0%
same,Population Mitotic Cells (%),[2],54.79% and 54.69%
same,Population Normal (%),[2],71.96% and 66.21%
same,Population Pyknosed Nuclei (%),[2],31.11% and 33.89%
same,Population Tubulin-Different-Phenotype (%),[2],0.73% and 7.37%
same,Total Cell Count,[2],1166 and 1092
same,Population Apoptotic (%),[3],49.15% and 52.44%
same,Population Fragmented Nuclei (%),[3],25.03% and 19.5%
same,Population Healthy Nuclei (%),[3],59% and 67.8%
same,Population Hoechst High Intensity Objects (%),[3],0% and 0.15%
same,Population Membrane Permeable-Phenotype (%),[3],2.52% and 1.37%
same,Population Mitochondria Different-Phenotype (%),[3],0.92% and 0.91%
same,Population Mitotic Cells (%),[3],50.85% and 47.56%
same,Population Normal (%),[3],100% and 99.85%
same,Population Pyknosed Nuclei (%),[3],15.97% and 12.69%
same,Population Tubulin-Different-Phenotype (%),[3],12.84% and 17.12%
same,Total Cell Count,[3],739 and 647
same,Population Apoptotic (%),[4],48.2% and 49.02%
same,Population Fragmented Nuclei (%),[4],28.62% and 33.38%
same,Population Healthy Nuclei (%),[4],37.8% and 32.44%
same,Population Hoechst High Intensity Objects (%),[4],27.11% and 32.18%
same,Population Membrane Permeable-Phenotype (%),[4],0.64% and 0.41%
same,Population Mitochondria Different-Phenotype (%),[4],0.32% and 0%
same,Population Mitotic Cells (%),[4],51.8% and 50.98%
same,Population Normal (%),[4],72.89% and 67.82%
same,Population Pyknosed Nuclei (%),[4],33.57% and 34.18%
same,Population Tubulin-Different-Phenotype (%),[4],1.6% and 2.89%
same,Total Cell Count,[4],1136 and 1100
same,Population Apoptotic (%),[5],58.9% and 52.22%
same,Population Fragmented Nuclei (%),[5],13.24% and 13.94%
same,Population Healthy Nuclei (%),[5],69.8% and 71.47%
same,Population Hoechst High Intensity Objects (%),[5],0%
same,Population Membrane Permeable-Phenotype (%),[5],1.5% and 2.72%
same,Population Mitochondria Different-Phenotype (%),[5],1.5% and 0.91%
same,Population Mitotic Cells (%),[5],41.1% and 47.78%
same,Population Normal (%),[5],100%
same,Population Pyknosed Nuclei (%),[5],16.96% and 14.59%
same,Population Tubulin-Different-Phenotype (%),[5],20.97% and 31.75%
same,Total Cell Count,[5],861 and 617
same,Population Apoptotic (%),[6],50.75% and 49.7%
same,Population Fragmented Nuclei (%),[6],29.22% and 30.74%
same,Population Healthy Nuclei (%),[6],35.44% and 26.72%
same,Population Hoechst High Intensity Objects (%),[6],25.71% and 37.77%
same,Population Membrane Permeable-Phenotype (%),[6],0.6% and 0.49%
same,Population Mitochondria Different-Phenotype (%),[6],0.6% and 0%
same,Population Mitotic Cells (%),[6],49.25% and 50.3%
same,Population Normal (%),[6],74.29% and 62.23%
same,Population Pyknosed Nuclei (%),[6],35.34% and 42.54%
same,Population Tubulin-Different-Phenotype (%),[6],1.19% and 2.91%
same,Total Cell Count,[6],1276 and 1239
Cc1cc(C(C#N)c2ccc(Cl)cc2)c(Cl)cc1NC(=O)c1cc(I)cc(I)c1O (centres undefined) [CLOSANTEL],Population Fragmented Nuclei (%),[1],11% and 4.88%
same,Population Healthy Nuclei (%),[1],69% and 80%
same,Population Hoechst High Intensity Objects (%),[1],0%
same,Population Membrane Permeable-Phenotype (%),[1],3.62% and 2.44%
same,Population Mitochondria Different-Phenotype (%),[1],10.14% and 4.88%
same,Population Mitotic Cells (%),[1],97.5% and 87.1%
same,Population Normal (%),[1],100%
same,Population Pyknosed Nuclei (%),[1],20% and 15.12%
same,Population Tubulin-Different-Phenotype (%),[1],11.59%
same,Total Cell Count,[1],200 and 205
same,Population Fragmented Nuclei (%),[2],14.05% and 6.49%
same,Population Healthy Nuclei (%),[2],60.33% and 78.38%
same,Population Hoechst High Intensity Objects (%),[2],0%
same,Population Membrane Permeable-Phenotype (%),[2],3.42% and 2.76%
same,Population Mitochondria Different-Phenotype (%),[2],8.22% and 6.21%
same,Population Mitotic Cells (%),[2],95.16% and 78.57%
same,Population Normal (%),[2],100%
same,Population Pyknosed Nuclei (%),[2],25.62% and 15.14%
same,Population Tubulin-Different-Phenotype (%),[2],12.33% and 14.48%
same,Total Cell Count,[2],242 and 185
same,Population Apoptotic (%),[3],11.76% and 28.57%
same,Population Fragmented Nuclei (%),[3],7.66% and 4.52%
same,Population Healthy Nuclei (%),[3],77.03% and 88.44%
same,Population Hoechst High Intensity Objects (%),[3],0%
same,Population Membrane Permeable-Phenotype (%),[3],1.17% and 0.57%
same,Population Mitochondria Different-Phenotype (%),[3],7.6% and 4.55%
same,Population Mitotic Cells (%),[3],88.24% and 71.43%
same,Population Normal (%),[3],100%
same,Population Pyknosed Nuclei (%),[3],15.32% and 7.04%
same,Population Tubulin-Different-Phenotype (%),[3],12.28% and 13.07%
same,Total Cell Count,[3],222 and 199
same,Population Apoptotic (%),[4],10.53% and 22.73%
same,Population Fragmented Nuclei (%),[4],9.54% and 3.72%
same,Population Healthy Nuclei (%),[4],74.69% and 84.57%
same,Population Hoechst High Intensity Objects (%),[4],0%
same,Population Membrane Permeable-Phenotype (%),[4],2.22% and 2.52%
same,Population Mitochondria Different-Phenotype (%),[4],3.89% and 5.03%
same,Population Mitotic Cells (%),[4],89.47% and 77.27%
same,Population Normal (%),[4],100%
same,Population Pyknosed Nuclei (%),[4],15.77% and 11.7%
same,Population Tubulin-Different-Phenotype (%),[4],12.78% and 13.84%
same,Total Cell Count,[4],241 and 188
same,Population Apoptotic (%),[5],35.29% and 17.65%
same,Population Fragmented Nuclei (%),[5],10.13% and 6.91%
same,Population Healthy Nuclei (%),[5],82.38% and 85.25%
same,Population Hoechst High Intensity Objects (%),[5],0%
same,Population Membrane Permeable-Phenotype (%),[5],1.07% and 1.62%
same,Population Mitotic Cells (%),[5],64.71% and 82.35%
same,Population Normal (%),[5],100%
same,Population Pyknosed Nuclei (%),[5],7.49% and 7.83%
same,Population Tubulin-Different-Phenotype (%),[5],8.02% and 14.05%
same,Total Cell Count,[5],227 and 217
same,Population Apoptotic (%),[6],33.33% and 66.67%
same,Population Fragmented Nuclei (%),[6],6.69% and 4.66%
same,Population Healthy Nuclei (%),[6],88.85% and 92.23%
same,Population Hoechst High Intensity Objects (%),[6],0%
same,Population Membrane Permeable-Phenotype (%),[6],0.84% and 3.93%
same,Population Mitochondria Different-Phenotype (%),[6],12.13% and 3.93%
same,Population Mitotic Cells (%),[6],66.67% and 33.33%
same,Population Normal (%),[6],100%
same,Population Pyknosed Nuclei (%),[6],4.46% and 3.11%
same,Population Tubulin-Different-Phenotype (%),[6],5.02% and 12.36%
same,Total Cell Count,[6],269 and 193
